PMC4562733 (International Journal of Nanomedicine, 2015)
In brackets after ≈: the same amount, converted by molar mass.

Experiments:
[1] = Release of free PTX in PBS; type: physicochemical; conditions: PBS pH 7.4, 37°C, 4 hours
How it was run: (§1)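 Test conjugate was dissolved at 5 mg per 2.5 mL in PBS pH 7.4 or human plasma and held at 37°C for up to 12 hours. Aliquots were drawn at set times and free PTX was extracted into ethyl acetate. Free PTX was quantified by reverse-phase C18 HPLC at 1 mL per minute and 30°C, with UV detection at 227 nm.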

[2] = tested on: MDA-MB-231 cells; experiment: Apoptosis study, PI staining and flow cytometry; type: cell-based, human; conditions: MDA-MB-231, 24 hours, 1 mg/mL
How it was run: (§2)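 Cells grown at 37°C, 5% CO2 in DMEM or RPMI 1640 with 10% FBS and penicillin/streptomycin. They were exposed for 24 h to free PTX or the fluorescein-labelled folate–PTX conjugates, added as a 1 mg/mL solution. Cells were then resuspended in binding buffer, stained with propidium iodide, and analysed at once by flow cytometry. The PI-positive late apoptotic/necrotic quadrant (Q4) was scored.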

[3] = tested on: tumor cell lines (MDA-MB-231, MCF-7, A549); experiment: Cellular uptake by flow cytometry, tumor groups together; type: cell-based, human; conditions: range over the three tumor cell lines
How it was run: (§3)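 Cells were seeded at 5×10^5 per well in culture medium (37°C, 5% CO2) and left overnight. They were then given 1 mg/mL solution of the FITC- or 5-aminofluorescein-labelled folate–PTX conjugates and incubated 8 h at 37°C. Cells were resuspended in PBS and immediately analysed by flow cytometry for percentage of fluorescent cells.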

[4] = tested on: MDA-MB-231 cells; experiment: Cellular uptake by flow cytometry; type: cell-based, human; conditions: MDA-MB-231, 1 mg/mL, 8 hours
How it was run: as §3

[5] = PTX loading by HPLC standard curve; type: physicochemical; conditions: HPLC peak area versus PTX content, n=5
How it was run: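 PTX content of the conjugate was calculated theoretically and checked against an HPLC standard curve of peak area versus PTX content, with standards in anhydrous ethyl alcohol.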

[6] = tested on: MCF-7 tumors; experiment: In vivo antitumor activity; set-up: species or system nude mice; conditions: MCF-7-bearing mice; for tumor growth inhibition rate: 5 mg/kg i.v. every 3 days, five injections
How it was run: (§4)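 Tumor cells implanted in the upper right axillary fossa of nude mice; treatment began when tumors reached 0.2–0.5 cm diameter. Mice were randomized to four groups (n=5): PBS pH 7.4 control, free paclitaxel, or test conjugates, each at 5 mg/kg in 0.2 mL. Dosing was by tail vein every 3 days, five injections over 15 days. Tumor volume and body weight were recorded daily; values are mean ± SD.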

[7] = tested on: MDA-MB-231, MCF-7, and A549 cancer cells; experiment: Cell viability; type: cell-based, human
How it was run: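 MTT assay. Cells were plated at 5×10^3 per well and exposed for 48 h to PTX or the conjugates (theoretical PTX content 45.93% and 47.71%) at […]–1 μg/mL, equal to 0.01435–0.4771 μg/mL conjugated PTX. Each drug was tested in six wells. MTT (5 mg/mL stock) was then added and absorbance read at 490 nm.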

[8] = tested on: A549 cells; experiment: Apoptosis study, PI staining and flow cytometry; type: cell-based, human; conditions: A549, 24 hours, 1 mg/mL
How it was run: as §2

[9] = tested on: A549 cells; experiment: Cellular uptake by flow cytometry; type: cell-based, human; conditions: A549, 1 mg/mL, 8 hours
How it was run: as §3

[10] = tested on: MCF-7 cells; experiment: Apoptosis study, PI staining and flow cytometry; type: cell-based, human; conditions: MCF-7, 24 hours, 1 mg/mL
How it was run: as §2

[11] = tested on: A549 tumors; experiment: In vivo antitumor activity; set-up: species or system nude mice; conditions: for tumor growth inhibition rate: 5 mg/kg i.v. every 3 days, five injections
How it was run: as §4

[12] = tested on: MCF-7 cells; experiment: Cellular uptake by flow cytometry; type: cell-based, human; conditions: MCF-7, 1 mg/mL, 8 hours
How it was run: as §3

[13] = tested on: HEK293 cells; experiment: Cellular uptake by flow cytometry; type: cell-based, human; conditions: HEK293 normal cells, 1 mg/mL, 8 hours
How it was run: as §3

[14] = Release of free PTX in human plasma, HPLC; type: in vitro ADME; conditions: 37°C, 4 hours
How it was run: as §1

[15] = Aqueous solubility; type: physicochemical; conditions: water, room temperature (25°C), n=4
[16] = Acute toxicity; conditions: both, Kunming, mouse, in vivo, iv
[17] = tested on: normal (Kunming) mice; experiment: Acute toxicity; conditions: tail vein, mice

| Molecule | free PTX released [1] [%] | late apoptosis/necrotic value (Q4) [2] [%] | percentage cell uptake in the tumor groups [3] | cell uptake rate [4] [%] | PTX loading [5] | tumor growth inhibition rate [6] | late apoptosis/necrotic value (Q4) [8] [%] | cell uptake rate [9] [%] | late apoptosis/necrotic value (Q4) [10] [%] | tumor growth inhibition rate ([11]; A549-bearing mice) [%] | cell uptake rate [12] [%] | cell uptake rate [13] [%] | decrease of body weight, of original weight ([11]; A549-bearing mice) | other results |
| --- | --- | --- | --- | --- | --- | --- | --- | --- | --- | --- | --- | --- | --- | --- |
| folic acid-fluorescein-5(6)-isothiocyanate-arginine-paclitaxel [FA-FITC-Arg-PTX] | 25.8 | 36.5 | 63.22%–89.63% | 89.6 | 38.70%±0.49% | 57.63% | 16.8 | 63.2 | 26.7 | 48.65 | 78.1 | 2.1 |  | cell viability ([7]; tumor cells, high doses): approximately 20% |
| CC(=O)O[C@H]1C(=O)[C@@]2(C)[C@H]([C@H](OC(=O)c3ccccc3)[C@]3(O)C[C@H](OC(=O)[C@H](OC(=O)[C@H](CCC(=O)Nc4ccc5c(c4)C(=O)OC54c5ccc(O)cc5Oc5cc(O)ccc54)NC(=O)CC[C@H](NC(=O)c4ccc(NCc5cnc6nc(N)[nH]c(=O)c6n5)cc4)C(=O)O)[C@@H](NC(=O)c4ccccc4)c4ccccc4)C(C)=C1C3(C)C)[C@]1(OC(C)=O)CO[C@@H]1C[C@@H]2O [FA-5AF-Glu-PTX, folic acid-5-aminofluorescein-glutamic-paclitaxel] | 23.3 | 34.1 | 59.01%–85.93% | 85.9 | 32.19%±0.35% |  | 16.3 | 59.0 | 27.9 |  | 75.1 | 1.9 | about 2% | free PTX released [14]: 54.84%; solubility [15]: 6410 ± 180 µg/mL (≈ 3.69 mM); body weight change during treatment [6]: gradual increase; inhibition rate relative to free PTX ([11]; A549 tumor): ~1.3 times |
| CC(=O)O[C@H]1C(=O)[C@@]2(C)[C@H]([C@H](OC(=O)c3ccccc3)[C@]3(O)C[C@H](OC(=O)[C@H](O)[C@@H](NC(=O)c4ccccc4)c4ccccc4)C(C)=C1C3(C)C)[C@]1(OC(C)=O)CO[C@@H]1C[C@@H]2O [PTX, Paclitaxel, reference compound] |  | 25.8 |  |  |  | about 38.16% | 14.6 |  | 19.9 | 35.23 |  |  | about 25.34% | LD50 at 14 days [16]: 25.48 ± 0.17 mg/kg; survival rate ([17]; 15 mg/kg): 90%; survival rate ([17]; 45 mg/kg): 0%; body weight loss ([6]; end of treatment): 3.88 g; body weight loss, of original body weight ([6]; end of treatment): approximately 20%; inhibition ratio (of total cells) ([7]; MTT, 48 hours, three tumor cell lines, maximum reached): ≤ 62.4%; decrease of body weight ([11]; A549-bearing mice): 3.92 g |
